The text below walks through data of ChEMBL document CHEMBL4257590, “Semisynthesis of Platensimycin Derivatives with Antibiotic Activities in Mice via Suzuki-Miyaura Cross-Coupling Reactions” (J Med Chem, 2018).

What all share (assay type): functional
In test [1] the test system is Staphylococcus aureus. Kind of test: Antibacterial activity against methicillin-sensitive Staphylococcus aureus isolate 1 after 16 hrs by agar dilution method. The note with it: isolate 1, 16 h. The procedure, abridged:
(§1)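 Agar dilution in LB agar with compound (from methanol solutions) at final 0.5–64 μg/ml per plate. Strains grown 16 h at 37 °C, 250 rpm in LB broth, adjusted to OD600 0.25±0.05, diluted 10^4-fold; 2 μl spotted per plate, incubated 16 h at 37 °C. MIC = lowest concentration with no visible colonies; at least two independent experiments. Linezolid and PTM as controls.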

Test [2] relates to Staphylococcus aureus. As to the kind of experiment: Antibacterial activity against methicillin-resistant Staphylococcus aureus isolate 3 after 16 hrs by agar dilution method. The note with it: isolate 3, 16 h. The procedure, abridged:
as §1
(In general: In agar dilution the substance is mixed into plates at graded concentrations.)

Test [3] concerns Staphylococcus aureus. Kind of test: Antibacterial activity against methicillin-resistant Staphylococcus aureus isolate 6 after 16 hrs by agar dilution method. The note with it: isolate 6, 16 h. The procedure, abridged:
as §1

The subject of test [4] is Staphylococcus aureus. Kind of test: Antibacterial activity against methicillin-resistant Staphylococcus aureus isolate 5 after 16 hrs by agar dilution method. The note with it: isolate 5, 16 h. The procedure, abridged: as §1
In test [5] the test system is Staphylococcus aureus. As to the kind of experiment: Antibacterial activity against methicillin-sensitive Staphylococcus aureus isolate 2 after 16 hrs by agar dilution method. The note with it: isolate 2, 16 h. The procedure, abridged:
as §1

Test [6] concerns Staphylococcus aureus. Kind of test: Antibacterial activity against Staphylococcus aureus ATCC 29213 after 16 hrs by agar dilution method. The note with it: ATCC 29213, 16 h. The procedure, abridged: as §1
For test [7], the system named is Staphylococcus aureus. Kind of test: Antibacterial activity against methicillin-resistant Staphylococcus aureus isolate 4 after 16 hrs by agar dilution method. The note with it: isolate 4, 16 h. The procedure, abridged: as §1

In brackets after ≈: the same amount, converted by molar mass.

One may read the MIC as the smallest concentration in the dilution series that meets the test's criterion for growth inhibition. With `CC(=O)NC[C@H]1CN(c2ccc(N3CCOCC3)c(F)c2)C(=O)O1` [LINEZOLID], the MIC in test [1], in test [2], in test [3], in test [4], in test [5] and in test [6] was 1 µg/mL (≈ 2.96 µM) in each case. For the same molecule, in test [7], the MIC came to 1 µg/mL (≈ 2.96 µM).
In the case of `Cc1cc(C)cc(C2=C[C@]34C[C@@H]5C[C@H](O[C@@]5(C)C3)[C@H]4[C@](C)(CCC(=O)Nc3c(O)ccc(C(=O)O)c3O)C2=O)c1`, the MIC in test [1], in test [2], in test [3], in test [4], in test [5] and in test [6] was 4 µg/mL (≈ 7.33 µM) each time. The molecule also yielded an MIC in test [7] of 4 µg/mL (≈ 7.33 µM).
With `C[C@]12C[C@@]34C=C(c5ccc(-c6ccccc6)cc5)C(=O)[C@@](C)(CCC(=O)Nc5c(O)ccc(C(=O)O)c5O)[C@@H]3[C@H](C[C@H]1C4)O2`, the MIC stood at 8 µg/mL (≈ 13.5 µM) in test [1]; 8 µg/mL (≈ 13.5 µM) in test [2]; 8 µg/mL (≈ 13.5 µM) in test [3]; 8 µg/mL (≈ 13.5 µM) in test [4]; 8 µg/mL (≈ 13.5 µM) in test [5]; 4 µg/mL (≈ 6.74 µM) in test [6]. For the same molecule, in test [7], inhibition of growth (MIC) required 8 µg/mL (≈ 13.5 µM).
On to `COc1ccccc1C1=C[C@]23C[C@@H]4C[C@H](O[C@@]4(C)C2)[C@H]3[C@](C)(CCC(=O)Nc2c(O)ccc(C(=O)O)c2O)C1=O`, for which the MIC turned out to be 8 µg/mL (≈ 14.6 µM) in test [1]; 16 µg/mL (≈ 29.2 µM) in test [2]; 16 µg/mL (≈ 29.2 µM) in test [3]; 16 µg/mL (≈ 29.2 µM) in test [4]; 16 µg/mL (≈ 29.2 µM) in test [5]; 8 µg/mL (≈ 14.6 µM) in test [6]. The molecule further returned an MIC in test [7] of 16 µg/mL (≈ 29.2 µM).
In the case of `C[C@]12C[C@@]34C=C(c5ccccc5)C(=O)[C@@](C)(CCC(=O)Nc5c(O)ccc(C(=O)O)c5O)[C@@H]3[C@H](C[C@H]1C4)O2`, the MIC in test [1], in test [2], in test [3], in test [4], in test [5] and in test [6] was 16 µg/mL (≈ 30.9 µM) throughout. Further, the MIC in test [7] amounted to 16 µg/mL (≈ 30.9 µM).
Consider `Cc1cccc(C2=C[C@]34C[C@@H]5C[C@H](O[C@@]5(C)C3)[C@H]4[C@](C)(CCC(=O)Nc3c(O)ccc(C(=O)O)c3O)C2=O)c1`, for which the MIC in test [1] turned out to be 4 µg/mL (≈ 7.52 µM); in test [2] it was 8 µg/mL (≈ 15 µM); in test [3], 8 µg/mL (≈ 15 µM); in test [4], 8 µg/mL (≈ 15 µM); in test [5], 4 µg/mL (≈ 7.52 µM); in test [6], 8 µg/mL (≈ 15 µM). In test [7], this molecule showed an MIC of 8 µg/mL (≈ 15 µM).
Take `C[C@]12C[C@@]34C=C(c5cc(Cl)cc(Cl)c5)C(=O)[C@@](C)(CCC(=O)Nc5c(O)ccc(C(=O)O)c5O)[C@@H]3[C@H](C[C@H]1C4)O2`: the MIC in test [1], in test [2], in test [3], in test [4], in test [5] and in test [6] was 8 µg/mL (≈ 13.6 µM) in each case. In test [7], the MIC came out at 8 µg/mL (≈ 13.6 µM).
Regarding `C[C@]12C[C@@]34C=C(c5ccc6ccccc6c5)C(=O)[C@@](C)(CCC(=O)Nc5c(O)ccc(C(=O)O)c5O)[C@@H]3[C@H](C[C@H]1C4)O2`, the MIC in test [1], in test [2], in test [3], in test [4], in test [5] and in test [6] was 8 µg/mL (≈ 14.1 µM) in each case. Besides, the lowest concentration to inhibit growth in test [7] (MIC) was 8 µg/mL (≈ 14.1 µM).
With `Cc1ccccc1C1=C[C@]23C[C@@H]4C[C@H](O[C@@]4(C)C2)[C@H]3[C@](C)(CCC(=O)Nc2c(O)ccc(C(=O)O)c2O)C1=O`, the MIC was found to be 8 µg/mL (≈ 15 µM) in test [1]; 16 µg/mL (≈ 30.1 µM) in test [2]; 16 µg/mL (≈ 30.1 µM) in test [3]; 16 µg/mL (≈ 30.1 µM) in test [4]; 16 µg/mL (≈ 30.1 µM) in test [5]; 8 µg/mL (≈ 15 µM) in test [6]. This molecule also had an MIC in test [7] of 16 µg/mL (≈ 30.1 µM).
Regarding `CCCCCc1ccc(C2=C[C@]34C[C@@H]5C[C@H](O[C@@]5(C)C3)[C@H]4[C@](C)(CCC(=O)Nc3c(O)ccc(C(=O)O)c3O)C2=O)cc1`, the MIC in test [1], in test [2], in test [3], in test [4], in test [5] and in test [6] was 4 µg/mL (≈ 6.81 µM) in each case. This molecule displayed an MIC in test [7] of 4 µg/mL (≈ 6.81 µM).
With `Cc1ccc(C2=C[C@]34C[C@@H]5C[C@H](O[C@@]5(C)C3)[C@H]4[C@](C)(CCC(=O)Nc3c(O)ccc(C(=O)O)c3O)C2=O)cc1`, the minimal inhibitory concentration (MIC) came to 8 µg/mL (≈ 15 µM) in test [1]; 8 µg/mL (≈ 15 µM) in test [2]; 16 µg/mL (≈ 30.1 µM) in test [3]; 16 µg/mL (≈ 30.1 µM) in test [4]; 8 µg/mL (≈ 15 µM) in test [5]; 8 µg/mL (≈ 15 µM) in test [6]. In test [7], this molecule showed an MIC of 16 µg/mL (≈ 30.1 µM).
For the molecule `C[C@]12C[C@@]34C=C(c5cccc(OC(F)(F)F)c5)C(=O)[C@@](C)(CCC(=O)Nc5c(O)ccc(C(=O)O)c5O)[C@@H]3[C@H](C[C@H]1C4)O2`, the MIC in test [1], in test [2], in test [3], in test [4], in test [5] and in test [6] was 8 µg/mL (≈ 13.3 µM) throughout. In test [7], this molecule registered an MIC of 8 µg/mL (≈ 13.3 µM).
With `C[C@]12C[C@@]34C=C(c5cccc(C(F)(F)F)c5)C(=O)[C@@](C)(CCC(=O)Nc5c(O)ccc(C(=O)O)c5O)[C@@H]3[C@H](C[C@H]1C4)O2`, the MIC in test [1] turned out to be 4 µg/mL (≈ 6.83 µM); in test [2] it was 8 µg/mL (≈ 13.7 µM); in test [3] it was 8 µg/mL (≈ 13.7 µM); in test [4], 8 µg/mL (≈ 13.7 µM); in test [5] it was 8 µg/mL (≈ 13.7 µM); in test [6], 4 µg/mL (≈ 6.83 µM). Moreover, the MIC in test [7] is 8 µg/mL (≈ 13.7 µM).
For the molecule `C[C@]12C[C@@]34C=C(c5ccc(C=O)cc5)C(=O)[C@@](C)(CCC(=O)Nc5c(O)ccc(C(=O)O)c5O)[C@@H]3[C@H](C[C@H]1C4)O2`, the MIC is 16 µg/mL (≈ 29.3 µM) in test [1]; 32 µg/mL (≈ 58.7 µM) in test [2]; 32 µg/mL (≈ 58.7 µM) in test [3]; 32 µg/mL (≈ 58.7 µM) in test [4]; 16 µg/mL (≈ 29.3 µM) in test [5]; 32 µg/mL (≈ 58.7 µM) in test [6]. The molecule further gave an MIC in test [7] of 32 µg/mL (≈ 58.7 µM).
Consider `C[C@]12C[C@@]34C=C(c5cccc(-c6ccccc6)c5)C(=O)[C@@](C)(CCC(=O)Nc5c(O)ccc(C(=O)O)c5O)[C@@H]3[C@H](C[C@H]1C4)O2`, for which the MIC in test [1], in test [2], in test [3], in test [4], in test [5] and in test [6] was 8 µg/mL (≈ 13.5 µM) in each case. For the same molecule, the lowest concentration to inhibit growth in test [7] (MIC) was 8 µg/mL (≈ 13.5 µM).
Take `C[C@]12C[C@@]34C=C(c5cccc(O)c5)C(=O)[C@@](C)(CCC(=O)Nc5c(O)ccc(C(=O)O)c5O)[C@@H]3[C@H](C[C@H]1C4)O2`: the MIC in test [1], in test [2], in test [3], in test [4], in test [5] and in test [6] was 32 µg/mL (≈ 60 µM) throughout. The molecule also showed an MIC in test [7] of 32 µg/mL (≈ 60 µM).
For `C[C@]12C[C@@]34C=C(c5cc6ccccc6c6ccccc56)C(=O)[C@@](C)(CCC(=O)Nc5c(O)ccc(C(=O)O)c5O)[C@@H]3[C@H](C[C@H]1C4)O2`, the MIC in test [1] worked out at 2 µg/mL (≈ 3.24 µM); in test [2] it was 4 µg/mL (≈ 6.48 µM); in test [3], 2 µg/mL (≈ 3.24 µM); in test [4], 4 µg/mL (≈ 6.48 µM); in test [5] it was 2 µg/mL (≈ 3.24 µM); in test [6], 2 µg/mL (≈ 3.24 µM). Moreover, the MIC in test [7] turned out to be 2 µg/mL (≈ 3.24 µM).
